Columns and labels:
[1] = biological target: T1, Alpha-1D adrenergic receptor (Homo sapiens, UniProt P25100); assay: Binding affinity determined by displacement of [3H]prazosin from alpha-1D adrenergic receptor
T1 sequence (P25100 whole entry): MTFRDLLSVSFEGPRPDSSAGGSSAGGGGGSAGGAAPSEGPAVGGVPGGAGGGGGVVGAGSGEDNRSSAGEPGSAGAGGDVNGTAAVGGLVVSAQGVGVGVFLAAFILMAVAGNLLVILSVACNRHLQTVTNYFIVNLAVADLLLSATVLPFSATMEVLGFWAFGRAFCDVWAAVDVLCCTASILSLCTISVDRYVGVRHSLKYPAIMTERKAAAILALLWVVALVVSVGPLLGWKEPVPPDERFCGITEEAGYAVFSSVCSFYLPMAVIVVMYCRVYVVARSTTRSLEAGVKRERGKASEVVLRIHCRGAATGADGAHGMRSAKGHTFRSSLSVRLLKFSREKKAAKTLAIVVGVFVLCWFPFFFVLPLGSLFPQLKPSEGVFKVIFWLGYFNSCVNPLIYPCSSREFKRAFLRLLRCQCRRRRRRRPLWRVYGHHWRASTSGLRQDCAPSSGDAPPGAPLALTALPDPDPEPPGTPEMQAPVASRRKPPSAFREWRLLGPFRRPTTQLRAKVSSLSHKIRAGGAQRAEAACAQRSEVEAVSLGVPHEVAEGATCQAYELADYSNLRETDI
In short: (§1)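 Radioligand displacement binding at the cloned receptor, incubated for 30 min.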

[2] = biological target: T2, Alpha-1A adrenergic receptor (Homo sapiens, UniProt P35348); assay: Binding affinity determined by displacement of [3H]prazosin from alpha-1A adrenergic receptor
T2 sequence (P35348 whole entry): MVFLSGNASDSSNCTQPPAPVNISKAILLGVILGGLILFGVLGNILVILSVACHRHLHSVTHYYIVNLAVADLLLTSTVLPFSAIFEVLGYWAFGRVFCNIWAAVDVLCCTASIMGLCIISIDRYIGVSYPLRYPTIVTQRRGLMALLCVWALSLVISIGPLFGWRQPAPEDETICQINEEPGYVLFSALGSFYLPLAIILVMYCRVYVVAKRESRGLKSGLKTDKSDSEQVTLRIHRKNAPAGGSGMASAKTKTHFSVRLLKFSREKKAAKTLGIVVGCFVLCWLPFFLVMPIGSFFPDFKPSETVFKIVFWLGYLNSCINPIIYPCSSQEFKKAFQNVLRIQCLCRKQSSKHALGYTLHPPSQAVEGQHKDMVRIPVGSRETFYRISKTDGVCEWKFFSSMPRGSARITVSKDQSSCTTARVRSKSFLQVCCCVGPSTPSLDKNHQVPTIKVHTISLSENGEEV

[3] = biological target: T3, Alpha-2B adrenergic receptor (Homo sapiens, UniProt P18089); assay: Binding affinity determined by displacement of [3H]rauwolscine from alpha-2B adrenergic receptor
T3 sequence (P18089 whole entry): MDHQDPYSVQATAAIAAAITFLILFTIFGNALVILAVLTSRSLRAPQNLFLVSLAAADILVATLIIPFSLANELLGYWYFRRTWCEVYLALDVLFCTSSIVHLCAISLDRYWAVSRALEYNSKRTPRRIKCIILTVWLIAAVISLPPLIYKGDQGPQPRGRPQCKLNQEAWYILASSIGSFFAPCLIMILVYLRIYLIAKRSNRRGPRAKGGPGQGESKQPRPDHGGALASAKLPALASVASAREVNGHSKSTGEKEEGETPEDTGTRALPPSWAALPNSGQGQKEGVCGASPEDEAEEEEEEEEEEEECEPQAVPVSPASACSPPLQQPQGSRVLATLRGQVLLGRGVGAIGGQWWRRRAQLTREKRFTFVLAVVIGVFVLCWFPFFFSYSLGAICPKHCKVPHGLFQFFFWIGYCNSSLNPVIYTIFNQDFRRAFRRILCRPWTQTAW

[4] = biological target: T4, Alpha-1B adrenergic receptor (Homo sapiens, UniProt P35368); assay: Binding affinity determined by displacement of [3H]prazosin from alpha-1B adrenergic receptor
T4 sequence (P35368 whole entry): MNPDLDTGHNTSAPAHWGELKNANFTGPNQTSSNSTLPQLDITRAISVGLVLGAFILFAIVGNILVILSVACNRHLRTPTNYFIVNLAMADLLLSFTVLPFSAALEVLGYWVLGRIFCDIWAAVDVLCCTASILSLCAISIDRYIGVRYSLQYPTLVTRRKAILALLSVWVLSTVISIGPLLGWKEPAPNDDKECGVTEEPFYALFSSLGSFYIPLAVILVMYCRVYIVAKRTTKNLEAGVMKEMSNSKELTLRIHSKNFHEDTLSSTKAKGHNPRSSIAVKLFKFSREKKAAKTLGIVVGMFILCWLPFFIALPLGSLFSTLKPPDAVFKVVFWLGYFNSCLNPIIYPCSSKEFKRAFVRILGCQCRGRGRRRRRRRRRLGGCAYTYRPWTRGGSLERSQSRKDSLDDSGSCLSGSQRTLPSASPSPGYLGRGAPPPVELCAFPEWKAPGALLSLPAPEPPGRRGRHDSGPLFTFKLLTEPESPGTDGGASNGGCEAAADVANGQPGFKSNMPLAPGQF

[5] = biological target: Voltage-gated L-type calcium channel (Rattus norvegicus, UniProt P22002+Q02485+P27732); assay: Binding affinity at the L-type [Ca2+] channel from rat brain homogenate by [3H]nitrendipine displacement.; assay type: tissue-based
[6] = biological target: T5, Alpha-2A adrenergic receptor (Homo sapiens, UniProt P08913); assay: Binding affinity determined by displacement of [3H]rauwolscine from alpha-2A adrenergic receptor; in short: as §1
T5 sequence (P08913 whole entry): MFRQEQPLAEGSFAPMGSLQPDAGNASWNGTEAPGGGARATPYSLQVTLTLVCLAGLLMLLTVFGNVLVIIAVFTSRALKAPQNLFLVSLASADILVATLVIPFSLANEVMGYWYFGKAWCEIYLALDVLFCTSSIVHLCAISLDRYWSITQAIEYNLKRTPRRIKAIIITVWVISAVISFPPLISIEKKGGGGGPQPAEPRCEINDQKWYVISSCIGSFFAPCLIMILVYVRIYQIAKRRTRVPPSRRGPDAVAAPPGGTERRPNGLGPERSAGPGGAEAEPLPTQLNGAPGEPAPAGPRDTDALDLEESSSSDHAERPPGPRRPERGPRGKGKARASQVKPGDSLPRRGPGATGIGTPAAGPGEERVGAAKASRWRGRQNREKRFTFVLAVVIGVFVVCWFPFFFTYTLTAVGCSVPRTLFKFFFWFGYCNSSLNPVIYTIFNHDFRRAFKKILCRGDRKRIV

[7] = biological target: T6, Alpha-2C adrenergic receptor (Homo sapiens, UniProt P18825); assay: Binding affinity assayed by displacement of [3H]rauwolscine from human alpha-2C adrenergic receptor; in short: as §1
T6 sequence (P18825 whole entry): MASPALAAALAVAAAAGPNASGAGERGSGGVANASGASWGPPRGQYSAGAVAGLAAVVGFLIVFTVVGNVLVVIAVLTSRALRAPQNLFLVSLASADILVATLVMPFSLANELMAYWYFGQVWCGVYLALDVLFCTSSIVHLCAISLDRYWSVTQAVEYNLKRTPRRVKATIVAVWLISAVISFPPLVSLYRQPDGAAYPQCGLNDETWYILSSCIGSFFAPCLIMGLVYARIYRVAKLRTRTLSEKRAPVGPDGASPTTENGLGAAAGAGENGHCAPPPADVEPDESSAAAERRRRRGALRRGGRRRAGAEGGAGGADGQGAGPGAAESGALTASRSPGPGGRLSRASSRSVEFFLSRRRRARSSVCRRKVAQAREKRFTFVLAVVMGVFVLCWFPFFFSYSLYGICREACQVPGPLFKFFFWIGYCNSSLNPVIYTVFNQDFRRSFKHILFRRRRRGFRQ

| SMILES | Ki [1] [µM] | Ki [2] [µM] | Ki [3] [µM] | Ki [4] [µM] | Log Ki [5] | Ki [6] [µM] | Ki [7] [µM] |
| --- | --- | --- | --- | --- | --- | --- | --- |
| CNC(=O)C1=C(C)NC(C)=C(C(=O)NCCCN2CCC(c3ccccc3)(c3ccccc3)CC2)C1c1ccc([N+](=O)[O-])cc1 (stereo not given) | 0.759 | 0.00447 | 0.933 | 0.49 | < -6 |  |  |
| CC(C)C1=C(C(N)=O)C(c2ccc([N+](=O)[O-])cc2)C(C(=O)NCCCN2CCC(c3ccccc3)(c3ccccc3)CC2)=C(C(C)C)N1 (stereo not given) | 0.347 | 0.0537 |  |  |  |  |  |
| CC1=C(C(=O)NCCCN2CCC(c3ccccc3)(c3ccccc3)CC2)C(c2ccc([N+](=O)[O-])cc2)C(C(=O)N(C)C)=C(C)N1 (stereo not given) |  |  |  |  | < -6 |  |  |
| CC(=O)C1=C(C)NC(C)=C(C(=O)NCCCN2CCC(c3ccccc3)(c3ccccc3)CC2)C1c1ccc([N+](=O)[O-])cc1 (stereo not given) |  |  |  |  | < -6 |  |  |
| CCC1=C(C(N)=O)C(c2ccc([N+](=O)[O-])cc2)C(C(=O)NCCCN2CCC(c3ccccc3)(c3ccccc3)CC2)=C(CC)N1 (stereo not given) |  |  |  |  |  | 0.355 |  |
| CC1=C(C(N)=O)C(c2ccc([N+](=O)[O-])cc2)C(C(=O)NCCCN2CCC(c3ccccc3)(c3ccccc3)CC2)=C(C)N1 (single isomer, unassigned; (+)) | 0.398 |  | 0.407 |  |  |  |  |
| CC1=C(C(N)=O)C(c2ccc([N+](=O)[O-])cc2)C(C(=O)NCCCN2CCC(c3ccccc3)(c3ccccc3)CC2)=C(C)N1 (single isomer, unassigned; (-)) | 0.224 |  | 0.282 |  |  |  |  |
| CC1=C(C(N)=O)C(c2ccc([N+](=O)[O-])cc2)C(C(=O)NCCCN2CCC(c3ccccc3)(c3ccccc3)CC2)=C(C)N1 (stereo in doubt; 19) |  |  |  |  | < -6 |  |  |

Continued, values first:

| Ki [1] [µM] | Ki [2] [µM] | Ki [3] [µM] | Ki [4] [µM] | Log Ki [5] | Ki [6] [µM] | Ki [7] [µM] | SMILES |
| --- | --- | --- | --- | --- | --- | --- | --- |
| 0.316 | 0.00148 | 0.575 | 0.162 | < -6 | 0.631 | 0.398 | CO/C(O)=C1\C(C)=NC(C)=C(C(=O)NCCCN2CCC(c3ccccc3)(c3ccccc3)CC2)C1c1ccc([N+](=O)[O-])c(OC)c1 (stereo not given) |
| 1.74 | 0.316 | 0.2 | 0.977 |  | 1.17 | 0.776 | CC1=C(C(=O)O)C(c2ccc3c(c2)OCO3)C(C(=O)NCCCN2CCC(c3ccccc3)(c3ccccc3)CC2)=C(C)N1 (stereo not given) |
| 0.447 | 0.00178 | 2.29 | 0.123 | < -6 | 2.14 | 1 | CO/C(O)=C1\C(C)=NC(C)=C(C(=O)NCCCN2CCC(c3ccccc3)(c3ccccc3)CC2)C1c1ccc(Cl)cc1 (stereo not given) |
| 0.49 | 0.00708 | 1.51 | 0.204 | < -6 | 2.19 | 1.15 | CO/C(O)=C1\C(C)=NC(C)=C(C(=O)NCCCN2CCC(c3ccccc3)(c3ccccc3)CC2)C1c1ccc(OC)cc1 (stereo not given) |
| 0.126 | 0.000525 | 0.0912 | 0.0417 | < -6 | 0.11 | 0.0479 | CO/C(O)=C1\C(C)=NC(C)=C(C(=O)NCCCN2CCC(c3ccccc3)CC2)C1c1ccc(Cl)c([N+](=O)[O-])c1 (stereo not given) |
| 0.501 | 0.0204 | 0.49 | 0.24 | < -6 | 0.676 | 0.245 | CO/C(O)=C1\C(C)=NC(C)=C(C(=O)N(C)CCCN2CCC(c3ccccc3)(c3ccccc3)CC2)C1c1ccc([N+](=O)[O-])cc1 (stereo not given) |
|  | 0.0162 | 0.575 | 1.78 |  | 2.09 | 1.02 | CNC(=O)C1=C(C)NC(C)=C(C(=O)NCCCN2CCC(c3ccccc3)(c3ccccc3)CC2)C1c1ccc2c(c1)OCO2 (stereo not given) |
| 0.38 | 0.00182 | 1.26 | 0.151 | < -6 | 0.759 | 0.871 | CO/C(O)=C1\C(C)=NC(C)=C(C(=O)NCCCN2CCC(c3ccccc3)(c3ccccc3)CC2)C1c1ccc(C#N)cc1 (stereo not given) |
| 1.15 | 0.00871 | 0.513 | 0.0776 | < -6 | 0.447 | 0.245 | CO/C(O)=C1\C(C)=NC(C)=C(C(=O)NCCN2CCC(c3ccccc3)(c3ccccc3)CC2)C1c1ccc([N+](=O)[O-])cc1 (stereo not given) |

Reference: ChEMBL document CHEMBL1131023, “Identification of a dihydropyridine as a potent alpha1a adrenoceptor-selective antagonist that inhibits phenylephrine-induced contraction of the human prostate” (J Med Chem, 1998)
